The target of one assay is T1, I-A^s (Mus musculus, UniProt P06345+P14437).
T1 sequence (P14437 1-233): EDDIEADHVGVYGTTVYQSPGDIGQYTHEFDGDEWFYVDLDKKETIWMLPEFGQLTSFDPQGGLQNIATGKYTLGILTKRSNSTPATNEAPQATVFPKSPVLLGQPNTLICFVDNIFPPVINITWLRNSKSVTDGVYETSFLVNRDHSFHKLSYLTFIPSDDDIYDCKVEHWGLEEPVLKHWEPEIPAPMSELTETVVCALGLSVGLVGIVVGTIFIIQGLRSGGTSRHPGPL
T1 sequence (P06345 28-263): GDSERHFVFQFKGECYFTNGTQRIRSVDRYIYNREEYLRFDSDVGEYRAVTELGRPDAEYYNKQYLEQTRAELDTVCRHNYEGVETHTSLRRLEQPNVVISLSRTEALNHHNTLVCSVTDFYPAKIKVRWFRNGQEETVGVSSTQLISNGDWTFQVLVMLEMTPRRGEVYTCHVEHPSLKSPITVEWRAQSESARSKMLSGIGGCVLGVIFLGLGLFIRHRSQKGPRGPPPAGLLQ
The following applies: binding to I-A^s relative to W144 (1.0); cited from earlier work.

In a further assay the test system is Q1.1B6 T cell clone. The following applies: representative experiment; cited from earlier work.
Assay [1] deals with CD4+ 1B6 Rag2−/− T cell lines. Nature of the assay: Cytokine ELISA on 1B6 T cell lines. The assay is classed as cell-based, mouse. The following applies: supernatants after 40 h, Fig. 3. In general terms: ELISA stands for enzyme-linked immunosorbent assay.
The test system of assay [2] is peripheral CD4+ T cells of the 1B6 transgenic mouse. In words: Proliferation of naive ex-vivo 1B6 TCR transgenic T cells. The conditions noted are these: LNCs from 1B6 TCR transgenic mouse, [3H]thymidine added after 48 h; Fig. 1. Type of assay: cell-based. The gist of the method:
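Lymph node cells from a 1B6 TCR transgenic mouse were stimulated in culture with different peptide ligands. Per the general proliferation method, cultures were run in triplicate. After 48 h, [3H]thymidine (1 μCi/well) was added for the final 16 h before harvest. Incorporation was read by scintillation counting.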

These results are taken from publication PMC2194103 (The Journal of Experimental Medicine, 2002).

Some results are limits rather than exact numbers.

In the case of HSLGKLLGHPDKF [Ligand L144], at I-A^s, the “Relative MHC binding” value is 0.8. In the assay on Q1.1B6 T cell clone, the “Cytokine IL-4” value was 390 pg/mL and the “Cytokine TNF-α” value was 420 pg/mL. In assay [1], the “Secretion of IL-2 by desensitized cells” value is “selectively blunted”. In assay [2], the “Stimulatory potential for proliferation (hierarchy of response)” value (“Stimulatory potential for proliferation” for short) is listed as “superagonist ligand”.

As for HSLGKQLGHPDKF [Ligand Q144], the “Relative MHC binding” value on I-A^s was 0.6. Also, in the assay on Q1.1B6 T cell clone, the “Cytokine IFN-γ” value is recorded as 9,052 pg/ml, the “Cytokine IL-2” value was below 50 pg/mL, the “Cytokine IL-4” value was 200 pg/mL and the “Cytokine TNF-α” value was below 50 pg/mL. In assay [2], the “Stimulatory potential for proliferation” value is on record as “agonist”.

Turning to “HSLGKWLGHPDKF [Ligand W144, reference compound]”, the “Relative MHC binding” value on I-A^s is reported as 1.0. Also, in the assay with Q1.1B6 T cell clone, the “Cytokine IFN-γ” value was 420 pg/mL, the “Cytokine IL-2” value is below 50 pg/mL, the “Cytokine IL-4” value was below 50 pg/mL and the “Cytokine TNF-α” value is below 50 pg/mL. Moreover, the “Stimulatory potential for proliferation” value in assay [2] is listed as “weaker ligand”.
